Results on 2 compounds are retold here after ChEMBL document CHEMBL3102750 (J Med Chem, 2013).

Data set [1] concerns the target T1, Muscarinic acetylcholine receptor M5 (Homo sapiens, UniProt P08912).
T1 sequence (P08912 whole entry): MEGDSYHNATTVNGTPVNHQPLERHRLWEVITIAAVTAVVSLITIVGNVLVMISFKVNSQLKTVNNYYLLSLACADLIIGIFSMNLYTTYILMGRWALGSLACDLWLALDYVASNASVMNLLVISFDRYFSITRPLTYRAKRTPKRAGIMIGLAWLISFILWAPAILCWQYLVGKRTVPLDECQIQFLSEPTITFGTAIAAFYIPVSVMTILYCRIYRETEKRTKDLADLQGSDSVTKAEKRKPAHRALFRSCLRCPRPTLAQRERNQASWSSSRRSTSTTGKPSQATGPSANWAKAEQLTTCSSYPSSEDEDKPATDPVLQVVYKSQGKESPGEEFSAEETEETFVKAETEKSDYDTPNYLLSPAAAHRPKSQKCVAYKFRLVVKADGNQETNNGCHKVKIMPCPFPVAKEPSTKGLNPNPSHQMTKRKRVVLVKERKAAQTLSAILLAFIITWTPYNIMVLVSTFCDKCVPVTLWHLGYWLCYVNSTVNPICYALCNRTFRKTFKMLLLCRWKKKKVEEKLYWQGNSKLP
Kind of data set: Negative allosteric modulation of human muscarinic acetylcholine receptor M5 expressed in CHO cells assessed as inhibition of acetylcholine-induced calcium mobilization incubated for 150 secs prior to acetylcholine induction by Fluo-4 AM staining-based fluorescence assay. The data set is classed as functional, cell-based.

The target in data set [2] is T2, Muscarinic acetylcholine receptor M1 (Homo sapiens, UniProt P11229).
T2 sequence (P11229 whole entry): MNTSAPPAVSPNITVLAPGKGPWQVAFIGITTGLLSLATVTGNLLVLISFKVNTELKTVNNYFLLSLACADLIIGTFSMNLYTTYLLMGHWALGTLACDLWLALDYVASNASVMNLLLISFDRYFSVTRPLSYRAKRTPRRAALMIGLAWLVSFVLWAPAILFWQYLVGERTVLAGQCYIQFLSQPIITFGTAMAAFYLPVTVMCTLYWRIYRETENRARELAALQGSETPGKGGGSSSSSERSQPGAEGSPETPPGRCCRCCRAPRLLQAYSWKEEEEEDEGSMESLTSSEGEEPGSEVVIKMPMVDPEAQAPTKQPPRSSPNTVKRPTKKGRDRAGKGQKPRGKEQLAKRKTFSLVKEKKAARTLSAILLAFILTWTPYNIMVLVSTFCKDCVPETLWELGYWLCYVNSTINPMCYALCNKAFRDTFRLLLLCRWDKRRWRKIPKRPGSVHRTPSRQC
Kind of data set: Negative allosteric modulation of human muscarinic acetylcholine receptor M1 expressed in CHO cells assessed as inhibition of acetylcholine-induced calcium mobilization incubated for 150 secs prior to acetylcholine induction by Fluo-4 AM staining-based fluorescence assay. In kind it is functional, cell-based.

Data set [3] deals with T3, Muscarinic acetylcholine receptor M5 (Rattus norvegicus, UniProt P08911).
T3 sequence (P08911 whole entry): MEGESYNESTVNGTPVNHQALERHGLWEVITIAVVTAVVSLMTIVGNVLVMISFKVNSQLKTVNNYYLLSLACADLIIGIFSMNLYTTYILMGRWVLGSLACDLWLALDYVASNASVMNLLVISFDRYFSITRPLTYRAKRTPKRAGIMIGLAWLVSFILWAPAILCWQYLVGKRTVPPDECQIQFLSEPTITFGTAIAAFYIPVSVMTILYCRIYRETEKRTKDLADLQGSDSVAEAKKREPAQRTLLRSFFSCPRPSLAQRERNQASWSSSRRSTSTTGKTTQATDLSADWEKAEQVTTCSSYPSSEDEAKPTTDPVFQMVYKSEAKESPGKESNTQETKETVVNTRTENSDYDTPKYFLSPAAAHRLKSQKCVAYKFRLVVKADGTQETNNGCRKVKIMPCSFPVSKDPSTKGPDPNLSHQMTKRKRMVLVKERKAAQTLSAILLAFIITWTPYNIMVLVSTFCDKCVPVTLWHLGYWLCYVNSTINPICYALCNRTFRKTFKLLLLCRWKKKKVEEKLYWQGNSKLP
The data set can be described thus: Negative allosteric modulation of rat muscarinic acetylcholine receptor M5 expressed in CHO cells assessed as inhibition of acetylcholine-induced calcium mobilization incubated for 150 secs prior to acetylcholine induction by Fluo-4 AM staining-based fluorescence assay. The data set is classed as functional, cell-based.

The test system of data set [4] is Cynomolgus monkey. The data set can be described thus: Elimination half life in cynomolgus monkey at 1 mg/kg, iv. In kind it is ADME, organism-based, Macaca fascicularis. More on the design: dose 1 mg/kg, route intravenous. The settings on record: in vivo.
For data set [5], the system named is Cynomolgus monkey. The data set can be described thus: Volume of distribution at steady state in cynomolgus monkey at 1 mg/kg, iv. In kind it is ADME, organism-based, Macaca fascicularis. More on the design: dose 1 mg/kg, route intravenous. The settings on record: in vivo.
A short description of data set [6]: Tmax in po dosed Sprague-Dawley rat. The following applies: in vivo. The data set is classed as ADME, organism-based.
In data set [7] the test system is Rattus norvegicus. Kind of data set: Volume of distribution at steady state in Sprague-Dawley rat at 1 mg/kg, iv. In kind it is ADME, organism-based. The following applies: in vivo. Also on record: dose 1 mg/kg, route intravenous.
Data set [8] has as its target Cytochrome P450 2D6 (Homo sapiens, UniProt P10635). Kind of data set: Inhibition of CYP2D6 in human liver microsomes using dextromethorphan as substrate preincubated for 15 mins followed by NADPH addition measured after 8 mins by LC/MS/MS analysis. The data set is classed as ADME.
Data set [9] in a line: Ratio of brain to plasma partition coefficient in Sprague-Dawley rat at 10 mg/kg, po measured at 1 hr. More on the design: dose 10 mg/kg, route oral. In kind it is ADME, organism-based. Put shortly: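 Oral CNS distribution study in male Sprague-Dawley rats (n=2), 10 mg/kg; brain and plasma sampled one hour post-dose. Total (Kp) and unbound (Kp,uu) brain-plasma partition coefficients calculated, with unbound fractions from plasma and brain homogenate binding.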

Data set [10] is described as follows: Fraction unbound in Sprague-Dawley rat brain at 5 uM after 4 hrs by equilibrium dialysis method. In kind it is ADME, tissue-based. Put shortly:
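Nonspecific binding measured in rat brain homogenate to give unbound fraction in brain (fu,br).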

In data set [11] the test system is Plasma. Kind of data set: Fraction unbound in Sprague-Dawley rat plasma at 5 uM after 4 hrs by equilibrium dialysis method. The data set is classed as ADME, cell-free. The method, boiled down: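 Fraction unbound determined in plasma from rat, cynomolgus monkey and human.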
Data set [12] addresses Cytochrome P450 3A4 (Homo sapiens, UniProt P08684). The data set can be described thus: Inhibition of CYP3A4 in human liver microsomes using midazolam as substrate preincubated for 15 mins followed by NADPH addition measured after 8 mins by LC/MS/MS analysis. In kind it is ADME.
Data set [13] deals with Cytochrome P450 2C9 (Homo sapiens, UniProt P11712). The data set can be described thus: Inhibition of CYP2C9 in human liver microsomes using diclofenac as substrate preincubated for 15 mins followed by NADPH addition measured after 8 mins by LC/MS/MS analysis. The data set is classed as ADME.
Sequence of Cytochrome P450 2C9 (P11712 whole entry): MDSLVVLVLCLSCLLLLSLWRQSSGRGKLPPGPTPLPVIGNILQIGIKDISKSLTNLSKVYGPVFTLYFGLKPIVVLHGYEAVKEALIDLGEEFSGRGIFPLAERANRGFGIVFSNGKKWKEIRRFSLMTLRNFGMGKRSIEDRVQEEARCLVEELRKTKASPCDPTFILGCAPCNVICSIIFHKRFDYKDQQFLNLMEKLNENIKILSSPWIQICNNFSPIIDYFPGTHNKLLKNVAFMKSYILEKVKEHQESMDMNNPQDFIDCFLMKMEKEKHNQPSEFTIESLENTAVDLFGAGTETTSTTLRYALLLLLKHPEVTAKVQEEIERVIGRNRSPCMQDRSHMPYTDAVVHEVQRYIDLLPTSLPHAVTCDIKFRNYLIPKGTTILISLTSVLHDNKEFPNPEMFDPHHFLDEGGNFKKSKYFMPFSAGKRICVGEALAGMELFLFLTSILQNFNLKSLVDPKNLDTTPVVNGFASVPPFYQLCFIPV
Data set [14] is described as follows: Cmax in po dosed Sprague-Dawley rat. In kind it is ADME, organism-based. More on the design: route oral. The following applies: in vivo.
A short description of data set [15]: Plasma clearance in Sprague-Dawley rat at 1 mg/kg, iv. The data set is classed as ADME, organism-based. More on the design: dose 1 mg/kg, route intravenous.
Data set [16] can be described thus: Oral bioavailability in Sprague-Dawley rat. In kind it is ADME, organism-based. The settings on record: in vivo.

SMILES strings stand for the structures. Some results are limits rather than exact numbers.

Sequence of Cytochrome P450 3A4 (P08684 whole entry): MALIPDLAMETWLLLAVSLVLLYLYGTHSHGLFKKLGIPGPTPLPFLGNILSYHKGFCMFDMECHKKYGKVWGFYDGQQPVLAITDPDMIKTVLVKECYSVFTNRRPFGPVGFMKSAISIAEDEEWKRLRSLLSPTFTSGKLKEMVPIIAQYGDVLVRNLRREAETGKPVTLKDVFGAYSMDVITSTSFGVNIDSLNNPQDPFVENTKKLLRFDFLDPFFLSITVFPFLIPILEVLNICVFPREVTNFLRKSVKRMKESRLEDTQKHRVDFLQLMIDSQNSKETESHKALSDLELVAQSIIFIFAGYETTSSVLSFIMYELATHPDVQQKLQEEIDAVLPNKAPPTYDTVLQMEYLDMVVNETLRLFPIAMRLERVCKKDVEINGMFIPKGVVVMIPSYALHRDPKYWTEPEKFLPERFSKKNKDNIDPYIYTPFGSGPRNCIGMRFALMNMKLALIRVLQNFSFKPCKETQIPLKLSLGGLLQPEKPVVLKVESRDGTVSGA
Sequence of Cytochrome P450 2D6 (P10635 whole entry): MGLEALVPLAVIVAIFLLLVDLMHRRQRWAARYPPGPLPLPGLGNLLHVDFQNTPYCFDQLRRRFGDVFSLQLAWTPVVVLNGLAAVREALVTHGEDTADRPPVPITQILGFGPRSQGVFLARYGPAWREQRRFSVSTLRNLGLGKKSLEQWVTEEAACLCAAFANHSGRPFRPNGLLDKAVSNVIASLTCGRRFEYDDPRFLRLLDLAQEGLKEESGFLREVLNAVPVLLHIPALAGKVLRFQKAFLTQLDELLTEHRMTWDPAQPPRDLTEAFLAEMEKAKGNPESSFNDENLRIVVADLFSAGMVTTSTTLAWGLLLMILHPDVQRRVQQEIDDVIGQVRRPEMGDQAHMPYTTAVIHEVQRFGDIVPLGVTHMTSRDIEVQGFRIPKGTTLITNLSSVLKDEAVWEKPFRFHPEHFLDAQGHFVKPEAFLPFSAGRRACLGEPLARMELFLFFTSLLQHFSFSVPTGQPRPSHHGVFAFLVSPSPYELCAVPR

In the case of `O=C(c1ccc(F)c(F)c1)N1CCN2C(=O)c3ccccc3C12c1ccccc1` (configuration not stated), the IC50 is 1.05 µM in data set [1], greater than 30 µM in data set [2] and 2.1 µM in data set [3].

Regarding `O=C(c1ccc(F)c(F)c1)N1CCN2C(=O)c3ccccc3[C@@]12c1ccc(Cl)cc1`, the “beta t1/2” value in data set [4] is 10 h. The distribution volume (Vdss) was 1.9 L/kg in data set [5] and 16 L/kg in [7]. Further, the Tmax in [6] stood at 7 h. In addition, the IC50 in data set [8] is 26 µM; in [2] it was greater than 30 µM; in data set [12], 16 µM; in data set [13], 7.4 µM. The BPR in data set [9] is 1.8. For the same compound, the Fu worked out at 0.003 in data set [10] and 0.029 in data set [11]. Moreover, in [14], the peak concentration (Cmax) worked out at 1400 nM. The clearance in data set [15] was found to be 2.5 mL/min/kg. Also, in data set [16], the bioavailability is 80%.
